The results in this text go back to ChEMBL document CHEMBL3804770 (J Med Chem, 2016).

Calls of active or inactive are those of the source. The rule behind the calls is not given here.

One may read the IC50 as the concentration that gives 50% inhibition. Usually logD stands for the decadic logarithm of the distribution of all forms, ionised or not, between an organic phase and buffer at a given pH. A low value points to a more hydrophilic compound.

A short description of data set [1]: Photocytotoxicity against human SKOV3 cells assessed as cell viability incubated for 24 hrs under dark conditions followed by 5.6 mW/cm2 of laser illumination for 30 mins measured 72 hrs post drug wash out by MTT assay. It counts as functional, cell-based. The following applies: SK-OV-3. A digest of the protocol: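 SKOV-3 cells (5000/well) held 24 h in the dark with drug, illuminated at 690 nm, 5.6 mW/cm², 30 min (10 J/cm²). Medium then replaced with fresh medium to remove released material, followed by 72 h incubation and MTT readout (570 nm, 650 nm background), viability relative to untreated wells.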
On the technique in general: Tetrazolium dyes change colour on reduction, which living cells bring about.

Data set [2] has as its target T1, Tubulin (Sus scrofa) (UniProt P02554+P02550). The experiment in a line: Induction of porcine brain tubulin polymerization at 3 uM after 40 mins by fluorescence analysis in presence of GTP. The procedure, abridged: (§1)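 Fluorescence-based tubulin polymerization kit. Compound in DMSO diluted with water, then combined with tubulin and GTP in buffer at 37 °C. Fluorescence (excitation 360 nm, emission 450 nm) read every 2 min for 1 h.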

The nature of data set [3]: Drug uptake in cytosol of human SKOV3 cells at 0.5 uM after 23 hrs by tubulin tracker green fluorescent dye based confocal microscopy. The class given is ADME, cell-based, SK-OV-3. A digest of the protocol: (§2)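 SKOV-3 cells grown in α-MEM with 10% bovine growth serum, 2 mM L-glutamine, penicillin/streptomycin and fungizone were seeded on coverslips, cultured 24 h, then exposed to prodrug at 500 nM for 24 h under minimal light. Tubulin tracker green, 1 µM final in HBSS, added 45-60 min at 37 °C, then washed. Confocal imaging: tracker excitation 488 nm/emission 500-550 nm, prodrug excitation 633 nm/emission 650-800 nm, three random fields per treatment.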

The target in data set [4] is T1, Tubulin (Sus scrofa). The data set can be described thus: Induction of porcine brain tubulin polymerization at 1.5 uM irradiated with 5.6 mW/cm2 of far-red light for 30 mins measured every 2 mins for 1 hr by fluorescence analysis.
Data set [5] in a line: Drug degradation in complete medium at 10 uM after 96 hrs by HPLC analysis under dark conditions.
The nature of data set [6]: Ratio of photocytotoxic IC50 for human SKOV3 cells measured after drug wash out to photocytotoxic IC50 for human SKOV3 cells measured before drug wash out. The class given is functional, SK-OV-3.
Data set [7] can be described thus: Drug uptake in nucleus of human SKOV3 cells at 0.5 uM after 23 hrs by tubulin tracker green fluorescent dye based confocal microscopy. The class given is ADME, cell-based. Conditions: sk-ov-3, 23 h. A digest of the protocol:
as §2

The nature of data set [8]: Dark cytotoxicity against human SKOV3 cells assessed as cell viability after 72 hrs by MTT assay. It counts as cell-based. The following applies: SK-OV-3, 72 h. The procedure, abridged:
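SKOV-3 cells seeded at 5000/well, incubated 24 h, then treated from 2 mM DMSO stocks diluted in medium to final concentrations; kept in the dark 72 h. MTT ([…]) added, formazan dissolved in DMSO, absorbance 570 nm minus 650 nm background; viability as percentage of untreated wells.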

Data set [9] addresses T1, Tubulin (Sus scrofa). The data set can be described thus: Induction of porcine brain tubulin polymerization at 30 uM measured every 2 mins for 1 hr by fluorescence analysis in presence of GTP. The procedure, abridged:
as §1

Data set [10] is described as follows: nOctanol-phosphate buffer partition coefficient, log D of the compound at pH 7.4 incubated for 3 hrs in dark condition by fluorimeter. It counts as physicochemical. Conditions: octanol/water, pH 7.4, 3 h.
The nature of data set [11]: Photocytotoxicity against human SKOV3 cells assessed as cell viability incubated for 24 hrs under dark conditions followed by 5.6 mW/cm2 of laser illumination for 30 mins measured after 72 hrs by MTT assay. It counts as functional, cell-based. Conditions: SK-OV-3. The procedure, abridged:
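SKOV-3 cells (5000/well) dosed from 2 mM DMSO stocks diluted in medium; after 24 h dark incubation, plates illuminated uncovered on orbital shaker with 690 nm diode laser, 5.6 mW/cm² for 30 min (10 J/cm²). Incubated a further 72 h, then MTT read at 570 nm with 650 nm background; viability as percentage of untreated controls.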

Data set [12] is described as follows: Ratio of compound IC50 to PTX IC50 for dark cytotoxicity against human SKOV3 cells. It counts as cell-based, SK-OV-3. Conditions: read-out: Ratio IC50.
The nature of data set [13]: Retention time of the compound at 10 uM by HPLC analysis. It counts as physicochemical. The procedure, abridged:
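Complete medium containing 10 µM compound held at 37 °C in the dark. Samples were extracted into dichloromethane, dried, and taken up in 5% DMSO in ACN. Isocratic HPLC with 90% ACN/10% 10 mM ammonium acetate at 0.5 mL/min; detection by diode array at 675 nm.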

Data set [14] in a line: Drug degradation […] at 10 uM after 24 hrs by HPLC analysis under dark conditions. It counts as physicochemical. Conditions: read-out: Drug degradation. A digest of the protocol: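 10 μM solution in complete cell culture medium, made from DMSO stock, kept at 37 °C in the dark. Aliquots taken at 0, 2, 24, 48, 96 and 168 h, extracted with dichloromethane, reconstituted in 5% DMSO in ACN. Analysed by isocratic HPLC (90% ACN/10% 10 mM ammonium acetate, 0.5 mL/min); remaining percentage versus t = 0, three experiments.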

The nature of data set [15]: Retention time of the compound in DMSO treated with (Pc-(L-PTX)2) by mass spectroscopy/HPLC analysis. It counts as physicochemical.

T1 sequence (P02550 whole entry, looked up): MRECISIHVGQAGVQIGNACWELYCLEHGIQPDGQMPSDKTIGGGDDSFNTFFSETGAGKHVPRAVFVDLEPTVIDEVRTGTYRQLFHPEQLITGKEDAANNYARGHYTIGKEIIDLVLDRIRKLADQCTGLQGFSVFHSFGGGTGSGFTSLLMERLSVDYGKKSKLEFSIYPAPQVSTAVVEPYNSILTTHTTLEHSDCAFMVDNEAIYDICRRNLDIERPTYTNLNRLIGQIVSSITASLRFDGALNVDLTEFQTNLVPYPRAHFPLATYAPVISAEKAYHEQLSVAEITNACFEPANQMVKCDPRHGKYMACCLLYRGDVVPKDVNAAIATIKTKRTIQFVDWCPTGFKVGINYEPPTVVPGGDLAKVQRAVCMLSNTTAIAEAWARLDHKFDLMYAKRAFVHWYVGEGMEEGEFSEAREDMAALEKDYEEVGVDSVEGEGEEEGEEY
T1 sequence (P02554 whole entry, looked up): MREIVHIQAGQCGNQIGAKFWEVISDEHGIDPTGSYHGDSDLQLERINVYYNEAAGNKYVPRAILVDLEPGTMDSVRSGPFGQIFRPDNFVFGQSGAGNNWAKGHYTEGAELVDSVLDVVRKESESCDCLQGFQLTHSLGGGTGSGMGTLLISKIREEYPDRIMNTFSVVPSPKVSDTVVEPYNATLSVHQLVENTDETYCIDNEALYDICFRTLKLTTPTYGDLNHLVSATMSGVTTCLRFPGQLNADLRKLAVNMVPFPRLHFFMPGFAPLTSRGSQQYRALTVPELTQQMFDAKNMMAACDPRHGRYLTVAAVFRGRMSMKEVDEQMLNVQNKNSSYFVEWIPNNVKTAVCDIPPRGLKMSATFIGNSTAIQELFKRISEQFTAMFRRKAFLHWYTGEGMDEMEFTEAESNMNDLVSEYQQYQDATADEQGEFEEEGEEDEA

As to `CC(=O)O[C@H]1C(=O)[C@@]2(C)[C@H]([C@H](OC(=O)c3ccccc3)[C@]3(O)C[C@H](OC(=O)[C@H](OC(=O)/C=C/N4CCN(CCO[Si]5(OCCN6CCN(/C=C/C(=O)O[C@@H](C(=O)O[C@H]7C[C@@]8(O)[C@@H](OC(=O)c9ccccc9)[C@@H]9[C@]%10(OC(C)=O)CO[C@@H]%10C[C@H](O)[C@@]9(C)C(=O)[C@H](OC(C)=O)C(=C7C)C8(C)C)[C@@H](NC(=O)c7ccccc7)c7ccccc7)CC6)n6c7c8ccccc8c6/N=C6N=C(/N=c8/c9ccccc9/c(n85)=N/C5=NC(=N\7)/c7ccccc75)c5ccccc5\6)CC4)[C@@H](NC(=O)c4ccccc4)c4ccccc4)C(C)=C1C3(C)C)[C@]1(OC(C)=O)CO[C@@H]1C[C@@H]2O`, the IC50 came to 89 nM in data set [1], 910 nM in data set [8] and 3.9 nM in [11]. Moreover, the outcome at Tubulin (Sus scrofa) [2] and at Tubulin (Sus scrofa) [9] was inactive. Moreover, the Drug uptake entry was “Active” in [3] and “Not Active” in data set [7]. Besides, the result at Tubulin (Sus scrofa) [4] was Active. The compound further had a degraded at 96 h, 10 µM in data set [5] of under 7%. In data set [6], the “Ratio IC50” value is reported as 23. For the same compound, the logD in data set [10] is reported as over 3.1. The selectivity ratio in data set [12] turned out to be 190. Further, the Retention_time in [13] came out at 32 min.
Consider `CC(=O)O[C@H]1C(=O)[C@@]2(C)[C@H](O)C[C@@H]3OC[C@]3(OC(C)=O)[C@@H]2[C@@H](OC(=O)c2ccccc2)[C@]2(O)C[C@@H](OC(=O)[C@@H](OC(=O)CCC(=O)N3CCN(CCO[Si]4(OCCN5CCN(C(=O)CCC(=O)O[C@@H](C(=O)O[C@@H]6C[C@@]7(O)[C@H](OC(=O)c8ccccc8)[C@H]8[C@@]9(OC(C)=O)CO[C@H]9C[C@@H](O)[C@]8(C)C(=O)[C@H](OC(C)=O)C(=C6C)C7(C)C)[C@H](NC(=O)c6ccccc6)c6ccccc6)CC5)n5c6c7ccccc7c5/N=C5N=C(/N=c7/c8ccccc8/c(n74)=N/C4=NC(=N\6)/c6ccccc64)c4ccccc4\5)CC3)[C@H](NC(=O)c3ccccc3)c3ccccc3)C(C)=C1C2(C)C` (some centres undefined), for which the figures for the IC50 in data set [1], in [8] and in data set [11] were 53 nM, 1280 nM and 24 nM, respectively. Also, the result on Tubulin (Sus scrofa) [2], on Tubulin (Sus scrofa) [4] and at Tubulin (Sus scrofa) [9] was inactive. Moreover, the Drug uptake entry in data set [3] was “Active”; in [7], “Not Active”. The degraded at 96 h, 10 µM in [5] is 14%. Moreover, in data set [6], the “Ratio IC50” value was 2. The degraded at 24 h, 10 µM in [14] worked out at 4%. For the same compound, the logD in data set [10] is given as over 3.1. The selectivity ratio in [12] was found to be 270. For the same compound, in [13], the Retention_time stood at 21 min.
On to `CC(=O)O[C@H]1C(=O)[C@@]2(C)[C@H]([C@H](OC(=O)c3ccccc3)[C@]3(O)C[C@H](OC(=O)[C@H](O)[C@@H](NC(=O)c4ccccc4)c4ccccc4)C(C)=C1C3(C)C)[C@]1(OC(C)=O)CO[C@@H]1C[C@@H]2O` [PACLITAXEL], for which the IC50 in data set [8] stood at 4.7 nM. In addition, in data set [15], the Retention_time amounted to 11 min.
